Published values pooled from the literature.
Protocols differ between the studies behind these lines.
rep methyltransferase: Replicase polyprotein 1ab, methyltransferase (rep, Severe acute respiratory syndrome coronavirus 2, UniProt P0DTD1)
rep main protease: Replicase polyprotein 1ab, main protease (rep, Severe acute respiratory syndrome coronavirus 2, UniProt P0DTD1)

`O=C(N1CCC2(CC1)C[C@H](CN1CCCCS1(=O)=O)CCO2)C1(c2ccccc2)CCCC1` has an IC50 of > 100 µM (Replicase polyprotein 1ab, helicase (rep, Severe acute respiratory syndrome coronavirus 2, UniProt P0DTD1); ATPase activity, inhibitor).
For `N#Cc1ccc(N2CCC(c3ccc(C(=O)O)cc3)=N2)cc1Cl`, the IC50 was 53.1 µM (rep methyltransferase; enzyme activity, inhibitor).
`O=C(O[C@@H]1Cc2c(O)cc(O)cc2O[C@@H]1c1ccc(O)c(O)c1)c1cc(O)c(O)c(O)c1` gave an IC50 of < 10 µM (rep main protease; enzyme activity, inhibitor; with preincubation).
`CCC1CC(c2ccc(C(=O)O)cc2)=NN1c1ccc(C#N)c(Cl)c1` (stereo not shown) gave an IC50 of 0.42 µM (rep methyltransferase; enzyme activity, inhibitor).
`Cc1c(O)cccc1C(=O)N[C@@H](CSc1ccccc1)[C@H](O)CN1C[C@H]2CCCC[C@H]2C[C@H]1C(=O)NC(C)(C)C` has an IC50 of 28.8 µM (rep main protease; enzyme activity, inhibitor).
For `COc1ccc(OC)c(C(O)C(C)N)c1` (stereo not shown), the DC50 was 17.4 µM (Alpha-1A adrenergic receptor (ADRA1A, Homo sapiens, UniProt P35348); protein level, degrader, western blot).
`C[C@@H]1CCO[C@H]2Cn3cc(C(=O)NCc4ccc(F)cc4F)c(=O)c(O)c3C(=O)N12` gave an IC50 of 49.4 µM (rep main protease; enzyme activity, inhibitor).
`O=C(O)c1cc(O)c(O)c(O)c1` gave an IC50 of < 10 µM (rep main protease; enzyme activity, inhibitor; with preincubation).
With `CC1(C)O[C@@H]2C[C@H]3[C@@H]4C[C@H](F)C5=CC(=O)C=C[C@]5(C)[C@@]4(F)[C@@H](O)C[C@]3(C)[C@]2(C(=O)CO)O1` the IC50 was 69.1 µM (rep main protease; enzyme activity, inhibitor).
With `CCC(Sc1nnc2c(n1)[nH]c1ccccc12)C(=O)N1c2ccccc2Sc2ccccc21` (stereo not shown) the IC50 was > 100 µM (rep methyltransferase; enzyme activity, inhibitor).
